Rows were chosen to be rich in hits. Some 1.6% of all compounds tested hit in one or more screens of this group.
ABCG2 inh – inhibitors of human ABCG2 transporter, ABCB1 counter-screen; inhibition, % at 6.6 µM; 190,000 compounds, 0.1% hits; IgMXP3 cells, JC-1 efflux, flow cytometry; Q9UNQ0;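 active = inhibition above 80%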
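Test system: IgMXP3 cells (ABCG2) mixed with DDAO far-red-labelled CCRF-Adr cells (ABCB1). Reagent: JC-1 transporter substrate. Compound dosing: single test compound dose, 6.6 µM final. Times: 10 min compound exposure, 25 °C. Detection: flow cytometry of retained JC-1 fluorescence. Read-out basis: efflux inhibition in percent versus controls. Controls: nicardipine and DMSO wells.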
Diaphorase act – counter-screen for diaphorase-based assays: diaphorase activators and chemical reducers | 190,000 compounds, 0.005% hits | activation factor at 20 µM | Diaphorase/resazurin coupled assay, resorufin fluorescence, 16 min; hits give high values; 1 = vehicle wells, 0 = NADH-free wells;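 active = diaphorase activity raised at least twofold by the compound at 20 µM; inactive = activation factor below 2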
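Material: Purified diaphorase enzyme from Clostridium kluyveri | Buffer or medium: 50 mM HEPES pH 7.4 with 4.542 mM MgCl2, 0.005% Tween 20 | Times: 16 min enzyme reaction, ambient temperature | Signal: Red resorufin fluorescence at 544/590 nm excitation/emission | Measure: Increased resorufin signal from activators or reducing compounds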
ABCB1 inh – human ABCB1 inhibition, ABCG2 as counter-screen | P08183 | CCRF-Adr cells, JC-1 efflux, flow cytometry | inhibition, % at 6.6 µM | 190,000 compounds, 0.067% hits; in the data active = inhibition above about 40%;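 note: higher value means more JC-1 retained so stronger ABCB1 efflux block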
NCF1 inh – inhibitors of human p47phox binding; P14598; p47phox/p22phox peptide binding, fluorescence polarization, 2 h; inhibition, % at 24.7 µM; 220,000 compounds, 0.53% hits; AID 1274;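 active = inhibition above about 30%, limit read from the data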
Target sequence (P14598 whole entry, looked up): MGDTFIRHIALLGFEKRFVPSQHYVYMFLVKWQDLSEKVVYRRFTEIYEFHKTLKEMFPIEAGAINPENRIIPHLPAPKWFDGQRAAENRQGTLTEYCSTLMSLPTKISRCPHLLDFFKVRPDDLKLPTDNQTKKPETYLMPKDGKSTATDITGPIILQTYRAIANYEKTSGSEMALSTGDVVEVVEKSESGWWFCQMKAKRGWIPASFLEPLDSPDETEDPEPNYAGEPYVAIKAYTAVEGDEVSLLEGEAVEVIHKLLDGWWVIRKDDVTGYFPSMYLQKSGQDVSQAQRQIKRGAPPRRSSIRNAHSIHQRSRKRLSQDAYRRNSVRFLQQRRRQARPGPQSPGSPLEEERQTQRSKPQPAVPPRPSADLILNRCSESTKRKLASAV
Diaph inh CS – counter-screen for diaphorase-based assays: diaphorase inhibitors and chemical oxidizers | diaphorase resazurin-to-resorufin fluorescence, NADH, 16 min; bacterial (C. kluyveri) enzyme, not human | inhibition, % at 20 µM | 190,000 compounds, 0.69% hits | AID 1217;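 active = primary screen inhibition at 20 µM above a set limit, cut at about 50% in these data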
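Detection: fluorescence of resorufin formed from resazurin, Ex 544/Em 590 nm; test system: Clostridium kluyveri diaphorase enzyme; amount: 0.14 U/mL diaphorase, enzyme working solution; times: 16-min room-temperature incubation before reading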
Efa HMGR inh – inhibitors of class II HMG-CoA reductase from Enterococcus faecalis | purified E. faecalis HMGR, NADPH absorbance 340 nm kinetic | inhibition, % at 10 µM | 190,000 compounds, 0.41% hits | AID 1066;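 active = inhibition above a set limit, the median over all tested compounds plus 3 SD, cut at about 9.5% in these data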;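 note: enzyme runs in reverse so mevalonate oxidation gives rising NADPH absorbance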
Of the large screens only hits and unclear results are named; the others gave an inactive call; ! = not active in a repeat.

c1ccc2[nH]c(-c3ccnc4ccccc34)nc2c1	NCF1 inh active!
CCOc1ccc(CCNC(=O)c2cc3c(C)nccc3[nH]c2=O)cc1OCC	none
CC1Cc2ccccc2N1C(=O)c1ccc(N2CCCC2)c([N+](=O)[O-])c1 (stereo unspecified)	none
COc1cc(C2C(S(=O)(=O)c3ccccc3)CON2C)ccc1OCc1ccc(F)cc1 (stereo unspecified)	none
O=C(CN1C(=O)S/C(=C\c2ccc(Cl)cc2)C1=O)NNC(=O)c1ccccc1O	NCF1 inh 49
Cc1cc(NC(=O)c2cc(C)on2)n(-c2ccccc2)n1	none
COc1cc(CNc2ccc3[nH]c(=O)[nH]c3c2)ccc1OCC(=O)NC(C)(C)C	Diaph inh CS 69
COc1ccc(NC(=O)Cn2nnc(-c3ccccc3F)n2)cc1	NCF1 inh 54
CCn1ccnc1CN1CCc2c([nH]c3ccccc23)C1C1CCCCC1 (stereo unspecified)	none (no result: Diaphorase act, Diaph inh CS)
CCOc1ccccc1Nc1nnc(SCc2nnc(-c3cc(OC)c(OC)c(OC)c3)o2)s1	none
CCOC(=O)CC1=C(C(=O)OCC)C(c2ccc(C)o2)C(C#N)=C(N)O1 (stereo unspecified)	none
Nc1ccc2c3c(cccc13)CC2	Diaph inh CS 56
CCc1ccc(OCC(=O)N2CCN=C2c2ccccc2)cc1	none
CC(=O)OCC1=C(C(=O)O)N2C(=O)C(NC(=O)c3ccc(F)cc3)C2SC1 (stereo unspecified)	Efa HMGR inh 11
COc1ccc2c(c1)C(c1ccc(N3CCOCC3)cc1)=NNC(c1cccnc1)=N2	none
CC(C)(C)NC(=O)CN(C(=O)CNC(=O)c1cccs1)c1ccc2c(c1)OCCO2	none
O=c1c2ccccc2nc(/C=C/c2ccc([N+](=O)[O-])o2)n1CCCO	NCF1 inh 35
COc1ccc(C(=O)C[n+]2cccc(C)c2C)cc1[N+](=O)[O-]	none
COCc1ccc(O)c2ncccc12	none
COc1ccc(O[C@H]2C=C[C@@H](c3ccccc3)O[C@@H]2COC(=O)CC/C(C)=N/O[C@H](C)c2cn([C@@H]3COC[C@H]3O)nn2)cc1	none
COc1ccccc1NC(=O)Cn1cncc1-c1ccc([N+](=O)[O-])cc1	none
Cc1oc(-c2ccc(Cl)cc2)cc1-c1nn2c(-c3ccco3)nnc2s1	none (no result: ABCG2 inh, ABCB1 inh, NCF1 inh, Efa HMGR inh)
CCCCN(CC)S(=O)(=O)c1ccc(C(=O)N(CCCN(C)C)c2nc3cc(C)cc(C)c3s2)cc1	NCF1 inh 36.2
COc1ccc(N(CCCN2C(=O)c3cccc4cccc(c34)C2=O)C(=O)c2cccc(OC)c2)cc1	Diaph inh CS 56
CCOc1ccccc1C(=O)NCCC(=O)O	none
CCn1c(SCc2nc(-c3ccc(Cl)cc3)no2)nnc1-c1ccco1	none
CCSC1=N/C(=C\c2ccc(-c3ccccc3[N+](=O)[O-])o2)C(=O)S1	Diaph inh CS 62.7
CN(C)c1nc(N)c2ncc(=S)[nH]c2n1	Diaph inh CS 52
COc1ccc(C(=O)NC(=S)NNC(=O)CNC(=O)C2CCCCC2)cc1	Diaph inh CS 59
Cc1cccc(NC(=O)C(=O)NCc2ccc3c(c2)OCO3)c1C	Efa HMGR inh 10.1
Cc1cc2cc(CCNC(=O)c3ccc(C)c([N+](=O)[O-])c3)c(=O)[nH]c2cc1C	Diaph inh CS 71.7
CC(C)c1ccc(NC(=O)C(c2ccccc2)N2CCC3(CC2)OCCO3)cc1 (stereo unspecified)	none
Oc1ccc(CNc2ccc(F)cc2)c2cccnc12	Diaph inh CS 77
C[C@@H]1CN=C2N(CCNC(=O)CCC3CCCCC3)[C@H](Cc3ccc(O)cc3)CN21	none
Cc1cc(C)cc(OCC(=O)OCC(=O)NCc2cccs2)c1	none
Cc1c(Nc2cc(N3CCCCCC3)c3nonc3c2[N+](=O)[O-])c(=O)n(-c2ccccc2)n1C	Diaph inh CS 51
COC(=O)c1nc(-n2nc(C)cc2C)ccc1Cl	none
Cc1ccc(S(=O)(=O)N2CCC(=O)N(C(CO)Cc3ccccc3)CC2)cc1 (stereo unspecified)	Efa HMGR inh 12
O=c1oc2cc(O)ccc2cc1-c1nc2c(s1)CCc1ccccc1-2	ABCG2 inh active, ABCB1 inh 138.4
CCCCCCCCOC(=O)c1c(CSC(=N)N)n(C)c2cc(Br)c(OC(C)=O)cc12	NCF1 inh 88 (no result: ABCG2 inh, Diaphorase act, ABCB1 inh, Diaph inh CS, Efa HMGR inh)
COC(=O)c1ccc(CN(C)S(=O)(=O)c2ccc(C)cc2)o1	none
COc1ccc(OC)c(NC(=O)C2CCCC2)c1	none
Cc1ccc(C)c(NC(=O)CSc2nnc(-c3ccncc3)n2N)c1	NCF1 inh 34
Cc1oc(-c2ccc(Cl)cc2)nc1CN1CCC(C(=O)N2CCN(Cc3ccccc3)CC2)CC1	none
COc1cccc(CN2CCN(Cc3cc(OC)c(OC)cc3[N+](=O)[O-])CC2)c1	Diaph inh CS 50.5
O=c1oc2c(O)c(O)cc3c(=O)oc4c(O)c(O)cc1c4c23	Diaph inh CS 86, Efa HMGR inh 24
CCOc1cccc2c1OC1(C)CC2NC(=O)N1Cc1ccccc1 (stereo unspecified)	NCF1 inh 60
COc1ccc(-c2cc(-n3c(C(F)(F)F)nc4ccccc43)n(CCC#N)n2)cc1	Efa HMGR inh 13
O=C1NN(c2ccc(Cl)cc2)C(=O)/C1=C\c1ccc(-c2cccc(C(=O)O)c2)o1	Diaph inh CS 52.9
Cc1ccc2nc(-c3sc4nc(C)ccc4c3N)[nH]c2c1	Efa HMGR inh 26
CSc1nnc(-c2ccccc2)c(-c2ccccc2)n1	none (no result: ABCG2 inh, Diaphorase act, ABCB1 inh, Diaph inh CS, Efa HMGR inh)
CCOc1ccc(/C=N/O)cc1	none
c1ccc(-c2nnc(SCc3nnc(-c4cccs4)o3)o2)cc1	Efa HMGR inh 16
c1ccc(OCCSc2nc3ccccc3[nH]2)cc1	Efa HMGR inh 13.0
Cc1cc2cc(CCNC(=O)C3c4ccccc4Oc4ccccc43)c(=O)[nH]c2cc1C	none
Cc1cc(Br)ccc1-n1[nH]c(C)c(C=Nc2cccc3nsnc23)c1=O	Diaph inh CS 61
O=C(CSc1nnnn1-c1ccc(F)cc1)c1ccc(O)c(O)c1	Diaph inh CS 50
COc1cc2c(cc1OC)CN(C(=O)c1ccc(S(=O)(=O)N3CCCCC3)cc1)CC2	NCF1 inh 49.2
COc1ccc(CCN=C(NS(=O)(=O)c2ccc(Cl)cc2)c2ccccc2)cc1	Diaph inh CS 52
Cc1cccc(Cn2c(=O)n(Cc3ccco3)c(=O)c3ccccc32)c1	none
Cn1c(=O)c2c(nc(N3CCOCC3)n2CC(=O)c2ccccc2)n(C)c1=O	none (no result: ABCG2 inh, ABCB1 inh, NCF1 inh, Efa HMGR inh)
O=C(O)c1cccc(C(=O)O)n1	Diaph inh CS 71
O=C(Cc1ccccc1)NC(Nc1ccccc1)C(Cl)(Cl)Cl (stereo unspecified)	none
COc1ccc(OC)c(NC(=O)C2C3CCC(O3)C2C(=O)O)c1 (stereo unspecified)	NCF1 inh 53
CC(=O)Nc1ccc(N(C(=O)CNC(=O)c2cccs2)C(C(=O)NC(C)(C)C)c2ccccc2)cc1 (stereo unspecified)	none (no result: Diaphorase act, Diaph inh CS)
O=C(O)CCn1c(SCc2cccc3ccccc23)nc2ccccc21	none

Screening data: PubChem, several laboratories
